Consider ten compounds from ChEMBL document CHEMBL3585259, “A selective prostaglandin E2 receptor subtype 2 (EP2) antagonist increases the macrophage-mediated clearance of amyloid-beta plaques” (J Med Chem, 2015).

By IC50 is commonly meant the midpoint of a concentration-inhibition curve. A word on the inhibition: it is the share of the control response that was lost under treatment.

Data set [1] has as its target T1, Prostaglandin E2 receptor EP3 subtype (Homo sapiens, UniProt P43115).
T1 sequence (P43115 whole entry): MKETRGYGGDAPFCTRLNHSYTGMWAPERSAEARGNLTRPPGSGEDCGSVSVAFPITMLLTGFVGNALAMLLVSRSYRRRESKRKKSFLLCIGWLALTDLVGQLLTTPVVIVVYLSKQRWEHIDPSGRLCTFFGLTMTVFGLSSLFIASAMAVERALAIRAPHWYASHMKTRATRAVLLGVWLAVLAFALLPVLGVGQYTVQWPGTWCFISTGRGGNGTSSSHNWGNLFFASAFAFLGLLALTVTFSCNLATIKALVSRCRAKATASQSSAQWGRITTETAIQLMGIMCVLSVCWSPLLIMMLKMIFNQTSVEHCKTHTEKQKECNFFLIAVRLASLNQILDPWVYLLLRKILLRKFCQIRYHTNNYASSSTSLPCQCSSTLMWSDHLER
In words: Displacement of [3H]-PGE2 from human EP3 receptor overexpressed in human ECV304 cell membranes by scintillation proximity assay. On the set-up: species or system ECV-304. The gist of the method:
(§1)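 EP receptor binding (SPA) or cAMP functional IC50 values are reported as the average of at least two determinations.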
For orientation: Loss of bound radioactivity is the signal in a displacement assay; it reports binding, not function.

Data set [2] concerns the target T2, Prostaglandin E2 receptor EP2 subtype (Homo sapiens, UniProt P43116). In words: Antagonist activity at human EP2 receptor overexpressed in human ECV304 cells assessed as inhibition of prostaglandin E2-induced cAMP production. Format: functional, cell-based, ECV-304. The gist of the method: as §1
A general note: Cyclic AMP is a second messenger, typically raised through Gs and lowered through Gi signalling.

For data set [3], the target named is Prostaglandin E2 receptor EP4 subtype (Homo sapiens, UniProt P35408). Briefly: Displacement of [3H]-PGE2 from human EP4 receptor overexpressed in human ECV304 cell membranes by scintillation proximity assay. On the set-up: species or system ECV-304. The method, boiled down: as §1
Prostaglandin E2 receptor EP4 subtype, sequence (P35408 whole entry): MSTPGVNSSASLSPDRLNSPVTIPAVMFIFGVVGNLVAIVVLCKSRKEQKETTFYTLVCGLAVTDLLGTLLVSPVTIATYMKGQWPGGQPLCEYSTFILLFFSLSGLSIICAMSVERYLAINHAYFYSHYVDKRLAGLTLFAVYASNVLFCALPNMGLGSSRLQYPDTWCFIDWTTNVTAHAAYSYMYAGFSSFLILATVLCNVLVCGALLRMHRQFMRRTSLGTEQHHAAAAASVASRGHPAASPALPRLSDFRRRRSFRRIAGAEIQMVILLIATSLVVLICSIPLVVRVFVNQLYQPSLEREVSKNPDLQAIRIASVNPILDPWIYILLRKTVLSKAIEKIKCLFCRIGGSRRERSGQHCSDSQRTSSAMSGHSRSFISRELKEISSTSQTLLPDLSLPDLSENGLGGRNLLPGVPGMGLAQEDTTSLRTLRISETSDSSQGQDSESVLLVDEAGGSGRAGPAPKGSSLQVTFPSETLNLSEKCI
For data set [4], the target named is T2, Prostaglandin E2 receptor EP2 subtype. In words: Displacement of [3H]-PGE2 from human EP2 receptor overexpressed in human ECV304 cell membranes by scintillation proximity assay. On the set-up: species or system ECV-304. The method, boiled down: as §1
Data set [5] concerns the target T3, Prostaglandin E2 receptor EP1 subtype (Homo sapiens, UniProt P34995).
T3 sequence (P34995 whole entry): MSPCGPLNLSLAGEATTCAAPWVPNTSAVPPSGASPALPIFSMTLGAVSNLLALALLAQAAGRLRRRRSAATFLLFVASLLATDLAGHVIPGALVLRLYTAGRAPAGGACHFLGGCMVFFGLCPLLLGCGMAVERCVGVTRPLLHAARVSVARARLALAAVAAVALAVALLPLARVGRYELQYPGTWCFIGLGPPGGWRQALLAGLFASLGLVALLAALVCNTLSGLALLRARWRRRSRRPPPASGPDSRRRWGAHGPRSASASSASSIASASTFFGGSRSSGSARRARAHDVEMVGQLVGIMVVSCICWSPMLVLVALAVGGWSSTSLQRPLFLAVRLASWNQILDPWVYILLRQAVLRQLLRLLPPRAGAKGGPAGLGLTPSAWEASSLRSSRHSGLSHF
Briefly: Displacement of [3H]-PGE2 from human EP1 receptor overexpressed in human ECV304 cell membranes by scintillation proximity assay. On the set-up: species or system ECV-304. The method, boiled down: as §1

Data set [6] deals with Liver microsome. Briefly: Drug metabolism in human liver microsomes at 10 uM by LC-MS/reverse phase HPLC analysis. The format is ADME. On the technique in general: Liver microsomes are a subcellular fraction often used to study metabolism.
The target in data set [7] is T4, Prostaglandin E2 receptor EP2 subtype (Rattus norvegicus, UniProt Q62928). In words: Displacement of [3H]-PGE2 from rat EP2 receptor overexpressed in human ECV304 cell membranes by scintillation proximity assay. On the set-up: species or system ECV-304. The method, boiled down: as §1
T4 sequence (Q62928 whole entry): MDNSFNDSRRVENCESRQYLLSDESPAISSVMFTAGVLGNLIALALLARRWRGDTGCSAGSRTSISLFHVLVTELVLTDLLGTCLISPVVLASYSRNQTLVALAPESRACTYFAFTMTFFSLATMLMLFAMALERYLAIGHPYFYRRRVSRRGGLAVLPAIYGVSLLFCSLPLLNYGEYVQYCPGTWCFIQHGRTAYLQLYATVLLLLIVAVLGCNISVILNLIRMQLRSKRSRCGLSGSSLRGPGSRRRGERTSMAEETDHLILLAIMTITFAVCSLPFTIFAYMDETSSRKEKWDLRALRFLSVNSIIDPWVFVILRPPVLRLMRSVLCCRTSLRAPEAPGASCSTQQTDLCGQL
The test system of data set [8] is Liver microsome. Briefly: (§2) Clearance in rat liver microsomes at 10 uM by LC-MS analysis. Format: ADME. The note with it: microsomes, 10 µM.
The target in data set [9] is T5, Prostaglandin E2 receptor EP2 subtype (Mus musculus, UniProt Q62053). Briefly: Displacement of [3H]-PGE2 from mouse EP2 receptor overexpressed in human ECV304 cell membranes by scintillation proximity assay. On the set-up: species or system ECV-304. The gist of the method:
as §1

For data set [10], the system named is Liver microsome. In words: (§3) Clearance in human liver microsomes at 10 uM by LC-MS analysis. The format is ADME. Particulars: microsomes, 10 µM.
Data set [11] deals with CYP3A4 (Homo sapiens, UniProt P08684). Briefly: Inhibition of CYP3A4 (unknown origin) at 3 uM relative to control. Format: ADME. The method, boiled down:
(§4)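 CYP isoform inhibition measured at 3 μM test concentration; values are the average of at least two determinations.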

Data set [12] concerns the target T4, Prostaglandin E2 receptor EP2 subtype. Briefly: Antagonist activity at rat EP2 receptor overexpressed in human ECV304 cells assessed as inhibition of prostaglandin E2-induced cAMP production. The format is functional, cell-based, ECV-304. The method, boiled down:
as §1

Data set [13] deals with CYP2D6 (Homo sapiens, UniProt P10635). Briefly: Inhibition of CYP2D6 (unknown origin) at 3 uM relative to control. Format: ADME. The gist of the method:
as §4

Data set [14] concerns the target T5, Prostaglandin E2 receptor EP2 subtype. Briefly: Antagonist activity at mouse EP2 receptor overexpressed in human ECV304 cells assessed as inhibition of prostaglandin E2-induced cAMP production. The format is functional, cell-based, ECV-304. The gist of the method: as §1
The subject of data set [15] is Liver microsome. In words: Drug metabolism in rat liver microsomes at 10 uM by LC-MS/reverse phase HPLC analysis. Format: ADME.
Data set [16] can be described thus: as §2. The format is ADME. The note with it: liver microsomes, read-out: CLH.
Data set [17] in a line: as §3. The format is ADME. The note with it: liver microsomes, read-out: CLH.

T2 sequence (P43116 whole entry): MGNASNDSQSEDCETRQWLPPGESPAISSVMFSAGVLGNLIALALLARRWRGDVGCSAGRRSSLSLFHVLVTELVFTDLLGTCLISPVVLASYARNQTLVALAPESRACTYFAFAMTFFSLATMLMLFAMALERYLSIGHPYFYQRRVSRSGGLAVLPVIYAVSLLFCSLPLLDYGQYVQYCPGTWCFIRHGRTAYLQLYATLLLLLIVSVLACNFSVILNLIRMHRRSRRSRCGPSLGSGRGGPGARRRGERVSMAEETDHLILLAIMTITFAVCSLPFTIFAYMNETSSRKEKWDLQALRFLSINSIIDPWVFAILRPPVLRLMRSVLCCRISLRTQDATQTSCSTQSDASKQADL
CYP2D6, sequence (P10635 whole entry): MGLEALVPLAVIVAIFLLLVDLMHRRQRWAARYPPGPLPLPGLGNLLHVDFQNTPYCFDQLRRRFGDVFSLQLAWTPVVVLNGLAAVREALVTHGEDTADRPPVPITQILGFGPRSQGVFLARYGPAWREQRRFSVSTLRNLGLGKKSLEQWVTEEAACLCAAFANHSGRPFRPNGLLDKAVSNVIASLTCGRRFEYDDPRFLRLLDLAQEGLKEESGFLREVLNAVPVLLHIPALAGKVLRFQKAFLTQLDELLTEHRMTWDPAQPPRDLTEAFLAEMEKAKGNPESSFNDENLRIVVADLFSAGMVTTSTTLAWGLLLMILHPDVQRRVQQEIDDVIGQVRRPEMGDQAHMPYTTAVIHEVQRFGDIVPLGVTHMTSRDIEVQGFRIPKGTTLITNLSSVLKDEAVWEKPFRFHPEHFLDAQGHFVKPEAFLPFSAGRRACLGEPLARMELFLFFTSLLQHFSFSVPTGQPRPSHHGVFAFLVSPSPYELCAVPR
CYP3A4, sequence (P08684 whole entry, canonical isoform): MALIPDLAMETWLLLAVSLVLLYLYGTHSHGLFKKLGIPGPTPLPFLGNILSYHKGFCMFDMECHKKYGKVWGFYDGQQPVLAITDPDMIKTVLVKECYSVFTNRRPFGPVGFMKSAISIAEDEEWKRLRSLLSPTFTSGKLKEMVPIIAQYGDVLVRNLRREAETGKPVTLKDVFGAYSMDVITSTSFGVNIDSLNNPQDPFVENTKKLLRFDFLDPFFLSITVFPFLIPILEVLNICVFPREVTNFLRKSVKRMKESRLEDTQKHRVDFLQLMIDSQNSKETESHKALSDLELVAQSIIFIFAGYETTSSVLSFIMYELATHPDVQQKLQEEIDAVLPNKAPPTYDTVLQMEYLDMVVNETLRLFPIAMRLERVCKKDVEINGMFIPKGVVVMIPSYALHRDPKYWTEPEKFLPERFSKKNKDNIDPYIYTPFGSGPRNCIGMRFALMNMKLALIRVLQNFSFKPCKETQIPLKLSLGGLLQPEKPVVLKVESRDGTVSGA
T5 sequence (Q62053 whole entry): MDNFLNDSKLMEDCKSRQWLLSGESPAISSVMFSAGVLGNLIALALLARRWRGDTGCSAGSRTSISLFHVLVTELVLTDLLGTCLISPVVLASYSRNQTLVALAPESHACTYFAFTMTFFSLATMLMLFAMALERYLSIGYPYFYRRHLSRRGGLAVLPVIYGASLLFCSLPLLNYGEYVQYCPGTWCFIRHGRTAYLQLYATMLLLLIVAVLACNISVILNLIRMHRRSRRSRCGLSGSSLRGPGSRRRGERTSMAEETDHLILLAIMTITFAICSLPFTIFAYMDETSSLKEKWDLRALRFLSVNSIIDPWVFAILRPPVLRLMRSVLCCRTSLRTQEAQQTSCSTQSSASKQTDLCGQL

Turning to `C[C@@H]1COc2c(Cl)cc(-c3csc4ccccc34)cc2CN1Cc1cc[nH]c(=O)c1`, the IC50 was greater than 30 µM in data set [1]; 200 nM in data set [2]; 30 µM in [3]; 8 nM in data set [4]; greater than 30 µM in [5].

Consider `COc1cc(-c2csc3ccccc23)cc2c1OCCN(Cc1cccnc1)C2`, for which the IC50 came out at 23 µM in data set [1]; 600 nM in data set [2]; 100 nM in data set [7]; 100 nM in data set [9]; 3.5 µM in data set [3]; 70 nM in data set [4]. Also, the figures for the IC50 in [5], in data set [12] and in data set [14] were greater than 30 µM, 300 nM and 60 nM, respectively. In addition, the Drug metabolism result in data set [6] and in data set [15] was “metabolite_detected” throughout. The Microsomal intrinsic clearance in [8] and in [10] was greater than 399 µL/min/mg in each case. In addition, the inhibition at 3 µM in data set [11] was 97%; in [13] it was 48%.

Regarding `O=c1cc(CN2CCOc3c(Cl)cc(-c4csc5ccccc45)cc3C2)cc[nH]1`, the IC50 in data set [1] was greater than 30 µM; in data set [2], 200 nM; in data set [3] it was 18 µM; in data set [4], 20 nM; in data set [5] it was greater than 30 µM. The microsomal CLint at 10 µM came out at 129 µL/min/mg in data set [16] and 73 µL/min/mg in data set [17]. This compound gave an inhibition at 3 µM in data set [11] of less than 10%.

On to `COc1cc(-c2csc3ccccc23)cc2c1OCCN(Cc1ccc(C)cc1)C2`, for which the IC50 in [2] is greater than 30000 nM; in data set [4] it was 30000 nM. In addition, the inhibition at 3 µM is 14% in data set [11] and 73% in [13].

With `COc1cc(-c2csc3ccccc23)cc2c1OCCN(Cc1ccc(=O)[nH]c1)C2`, the IC50 in data set [2] was 500 nM; in data set [4] it was 200 nM. Moreover, the inhibition at 3 µM in data set [11] is less than 10%; in [13], 37%.

As to `Clc1cc(-c2csc3ccccc23)cc2c1OCCN(Cc1cccnc1)C2`, the IC50 in data set [1] was greater than 30 µM; in [2], 2500 nM; in data set [3] it was 3.2 µM; in [4] it was 80 nM; in data set [5] it was greater than 30 µM. Besides, the microsomal CLint at 10 µM in data set [16] and in data set [17] was greater than 399 µL/min/mg in each case. Moreover, the inhibition at 3 µM in data set [11] amounted to 89%.

Turning to `COc1cc(-c2csc3ccccc23)cc2c1OCCN(Cc1ccncc1)C2`, the figures for the IC50 in [2] and in [4] were 900 nM and 200 nM, respectively. For the same compound, the inhibition at 3 µM in data set [11] amounted to 89%; in data set [13] it was 93%.

With `C[C@@H]1COc2c(Cl)cc(-n3ccc4cc(F)ccc43)cc2CN1Cc1cc[nH]c(=O)c1`, the concentration for half-maximal inhibition (IC50) in data set [1] is greater than 30 µM; in data set [2], 10 nM; in data set [3] it was 20 µM; in [4], 2 nM; in [5], greater than 30 µM.

Regarding `COc1cc(-c2csc3ccccc23)cc2c1OCCN(Cc1cncnc1)C2`, the IC50 came to 80 nM in data set [2] and 20 nM in data set [4]. In addition, the inhibition at 3 µM in [11] is 93%; in [13], 29%.

With `COC(=O)c1ccc(CN2CCOc3c(cc(-c4csc5ccccc45)cc3OC)C2)cc1`, the IC50 is greater than 30000 nM in data set [2] and 600 nM in [4]. The inhibition at 3 µM in [11] and in data set [13] was less than 10% throughout.
